Test results taken from ChEMBL document CHEMBL1833883, “Synthesis and antiangiogenic activity of new silybin galloyl esters” (J Med Chem, 2011).
In brackets after ≈: the same amount, converted by molar mass. Activity calls are given as the source filed them. The calls are words filed in the database; no cut-off is given here.

Legend:
HUVEC [1] = assay: Cytotoxicity against HUVEC assessed as cell viability after 16 hrs by MTT assay; type: cell-based; conditions: Homo sapiens
Outline: (§1)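 Confluent HUVECs on gelatin-coated wells treated with serial dilutions of compound in fresh EGM for 16 h (overnight, 16–20 h). MTT added in medium at 1 mg/mL, 3 h at 37 °C; formazan dissolved in 1% NH₃/DMSO and absorbance read at 540 nm. IC50 reported as mean ± SD of three independent experiments, each run in triplicate.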

HUVEC [2] = assay: Cytotoxicity against HUVEC by LDH release assay; type: cell-based; conditions: human
Outline: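 Confluent HUVECs on gelatin-coated wells exposed overnight (16–20 h) to serial dilutions of compound in fresh EGM. Culture medium then sampled to measure LDH leakage.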

HUVEC [3] = assay: Antiproliferative activity against HUVEC assessed as inhibition of cell growth after 3 days by MTT assay; type: functional, cell-based; conditions: Homo sapiens, 72 h
Outline: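 4 × 10³ HUVECs incubated with serial dilutions of compound for 3 days. MTT (5 mg/mL, 10 μL) added and incubated 3 h at 37 °C; formazan dissolved in 1% NH₃ in DMSO and read at 540 nm. IC50 reported as mean ± SD of three independent experiments, each run in triplicate.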

HUVEC [4] = assay: Antiangiogenic activity in HUVEC assessed as inhibition of tube formation at 10 uM after 6 hrs by Matrigel assay relative to control; type: functional; conditions: Homo sapiens
Outline: (§2)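 Roughly 1 × 10⁴ HUVECs plated in EGM on polymerized Matrigel (9 mg/mL), with or without compound; 2-methoxyestradiol 10 μM as positive control. Three images per well taken at 40× magnification. Tube formation scored in a field of about 100 cells as (sprouting×1 + connected×2 + polygons×3)/total cells, and expressed as % of untreated control; p < 0.05 versus control.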

HUVEC [5] = assay: Antiangiogenic activity in HUVEC assessed as inhibition of tube formation after 6 hrs by Matrigel assay relative to control; type: functional, cell-based; conditions: Homo sapiens; outline: as §2
[6] = Cytotoxicity against HUVEC assessed as cell viability at concentration higher than IC50 after 16 hrs by MTT assay; type: cell-based; conditions: human, HUVEC cells; read-out: Activity; outline: as §1
[7] = Cytotoxicity against HUVEC assessed as cell viability at 100 uM after 16 hrs by MTT assay; type: cell-based; conditions: human, HUVEC cells; read-out: Activity; outline: as §1
HUVEC [8] = assay: Antiangiogenic activity in HUVEC assessed as inhibition of cell migration after 16 to 20 hrs by wound healing migration assay; type: functional; conditions: Homo sapiens
Outline: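 HUVECs (passages 2–6, isolated from umbilical cord by collagenase digestion, grown in EGM) as confluent monolayers; one 1-mm cell-free line scratched per well, cells washed twice with PBS, then given fresh EGM with or without compound. Wound photographed at time zero and after overnight (16–20 h) incubation at 37 °C. Minimal inhibitory concentration taken from reoccupation of the wound space.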

HUVEC [9] = assay: Antiangiogenic activity in HUVEC assessed as inhibition of tube formation at 50 uM after 6 hrs by Matrigel assay; type: functional, cell-based; conditions: Homo sapiens
HUVEC [10] = assay: Antiangiogenic activity in HUVEC assessed as inhibition of tube formation up to 75 uM after 6 hrs by Matrigel assay; type: functional, cell-based; conditions: Homo sapiens; outline: as §2
HUVEC [11] = assay: Antiangiogenic activity in HUVEC assessed as inhibition of tube formation after 24 hrs by Matrigel assay; type: functional; conditions: Homo sapiens
Outline: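 Matrigel (9 mg/mL) polymerized at 37 °C for at least 30 min. About 1 × 10⁴ HUVECs seeded in EGM with or without compound; 2-methoxyestradiol 10 μM as positive control. After 24 h, the minimal inhibitory concentration was taken as the lowest concentration at which no tubular structures formed.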

HUVEC [12] = assay: Antiangiogenic activity in HUVEC assessed as inhibition of tube formation at 20 uM after 6 hrs by Matrigel assay relative to control; type: functional; conditions: Homo sapiens; outline: as §2
HUVEC [13] = assay: Antiangiogenic activity in HUVEC assessed as inhibition of tube formation at 30 uM after 6 hrs by Matrigel assay relative to control; type: functional; conditions: Homo sapiens; outline: as §2
HUVEC [14] = assay: Antiangiogenic activity in HUVEC assessed as inhibition of tube formation at 10 uM after 6 hrs by Matrigel assay; type: functional, cell-based; conditions: Homo sapiens; outline: as §2
HUVEC [15] = assay: Antiangiogenic activity in HUVEC assessed as inhibition of tube formation at 75 uM after 6 hrs by Matrigel assay; type: functional, cell-based; conditions: Homo sapiens

Row | Compound | IC50 (HUVEC [1]) [µM] | Activity (HUVEC [2]) | IC50 (HUVEC [3]) [µM] | inhibition at 10 µM (HUVEC [4]) [%] | inhibition (HUVEC [5]) | viability at 16 h [6] [%] | viability at 16 h, 100 µM [7] [%] | MIC (HUVEC [8]) [µM] | inhibition (HUVEC [9]) | inhibition (HUVEC [10]) | MIC (HUVEC [11]) [µM] | inhibition at 20 µM (HUVEC [12]) [%] | inhibition at 30 µM (HUVEC [13]) [%] | inhibition (HUVEC [14]) | inhibition (HUVEC [15])
1 | COc1cc([C@H]2Oc3cc([C@H]4Oc5cc(O)cc(O)c5C(=O)[C@@H]4O)ccc3O[C@@H]2CO)ccc1O [SILYBIN A] | 62.3 | Non-toxic | 8.83 |  |  |  |  |  |  |  |  |  |  |  | 
2 | COc1cc([C@@H]2Oc3cc([C@H]4Oc5cc(OC(=O)c6cc(O)c(O)c(O)c6)cc(O)c5C(=O)[C@@H]4O)ccc3O[C@H]2CO)ccc1O | 7.85 | Non-toxic | 4.29 | 79.9 | Dose-dependent effect | 50 | 40 | 10 (≈ 6.35 µg/mL) | Active |  |  |  |  |  | 
3 | COc1cc(C2Oc3cc([C@H]4Oc5cc(O)cc(O)c5C(=O)[C@@H]4OC(=O)c4cc(O)c(O)c(O)c4)ccc3OC2CO)ccc1O (some centres undefined) | 65 | Non-toxic | 12.3 |  |  |  |  | 50 (≈ 31.7 µg/mL) |  | inactive | 75 (≈ 47.6 µg/mL) |  |  |  | 
4 | COc1cc(C2Oc3cc([C@H]4Oc5cc(O)cc(O)c5C(=O)[C@@H]4O)ccc3OC2COC(=O)c2cc(O)c(O)c(O)c2)ccc1O (some centres undefined) | 55 | Non-toxic | 11.6 |  |  |  |  | 20 (≈ 12.7 µg/mL) |  |  | 75 (≈ 47.6 µg/mL) |  |  |  | 
5 | COc1cc(C2Oc3cc([C@H]4Oc5cc(OC(=O)c6cc(O)c(O)c(O)c6)cc(O)c5C(=O)[C@@H]4O)ccc3OC2CO)ccc1O (some centres undefined) | 9.21 | Non-toxic | 4.75 | 79.9 | Dose-dependent effect | 50 | 40 | 10 (≈ 6.35 µg/mL) | Active |  | 25 (≈ 15.9 µg/mL) |  |  |  | 
6 | COc1cc(C2Oc3cc([C@H]4Oc5cc(O)cc(O)c5C(=O)[C@@H]4O)ccc3OC2CO)ccc1OC(=O)c1cc(O)c(O)c(O)c1 (some centres undefined) | 35.4 | Non-toxic | 10.3 |  |  |  |  | 20 (≈ 12.7 µg/mL) |  |  | 60 (≈ 38.1 µg/mL) | 94.5 | 49.5 |  | 
7 | COc1cc([C@H]2Oc3cc([C@H]4Oc5cc(OC(=O)c6cc(O)c(O)c(O)c6)cc(O)c5C(=O)[C@@H]4O)ccc3O[C@@H]2CO)ccc1O | 17.1 | Non-toxic | 6.06 | 79.9 | Dose-dependent effect | 50 | 40 | 10 (≈ 6.35 µg/mL) | Active |  |  |  |  |  | 
8 | COc1cc([C@@H]2Oc3cc([C@H]4Oc5cc(O)cc(O)c5C(=O)[C@@H]4O)ccc3O[C@H]2CO)ccc1O [SILYBIN B] | 60.5 | Non-toxic | 6.49 |  |  |  |  |  |  |  |  |  |  |  | 
9 | COc1cc2c(cc1O)CC[C@@H]1[C@@H]2CC[C@]2(C)[C@@H](O)CC[C@@H]12 |  |  |  |  |  |  |  |  |  |  |  |  |  | Active | 
10 | COc1cc(C2Oc3cc([C@H]4Oc5cc(O)cc(O)c5C(=O)[C@@H]4O)ccc3OC2CO)ccc1O (mixture of isomers) [SILIBININ] | 72.6 | Non-toxic | 9.99 |  |  |  |  | 50 |  |  | 75 |  |  |  | Active
